In ChEMBL document CHEMBL4007469, “Design and synthesis of dalbergin analogues and evaluation of anti-osteoporotic activity” (Bioorg Med Chem Lett, 2017):
Activity calls are given as the source filed them. The rule behind the calls is not given here.

How the values were obtained:
Mus musculus [1] = assay: Osteogenic activity in Balb/c mouse drill-hole fracture model assessed as trabecular separation at 1 mg/kg, po qd via gavage for 21 days by micro-CT method (reference value: 0.219 +/- 0.015 millimeter)
Mus musculus [2] = assay: Osteogenic activity in Balb/c mouse drill-hole fracture model assessed as trabecular number at 1 mg/kg, po qd via gavage for 21 days by micro-CT method (reference value: 2.194 +/- 0.265 /millimeter)
Mus musculus [3] = assay: Anti-osteoporotic activity in ovariectomized postmenopausal Balb/c mouse model assessed as increase in Osx gene expression in femur bone at 1 mg/kg, po qd via gavage for 6 weeks by RT-PCR method; type: functional, organism-based
Method in brief: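 Eight-week-old female Balb/c mice, ovariectomized and left 6 weeks for osteopenia to develop; groups sham+vehicle, OVx+vehicle, OVx+1.0 mg/kg/day, dosed once daily by oral gavage for 6 weeks in gum acacia/distilled water vehicle. Mice kept at 21°C, 12 h light/dark, chow and water ad libitum. Femoral bone mRNA or serum measured after sacrifice; mean ± SE versus OVx group.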

Mus musculus [4] = assay: Anti-osteoporotic activity in ovariectomized postmenopausal Balb/c mouse model assessed as bone formation rate at 1 mg/kg, po qd via gavage for 6 weeks by fluorochromes tetracycline and calcein labeling based histomorphometric analysis (reference value: 0.098 +/- 0.01 um3.um2/day); type: functional
Mus musculus [5] = assay: Osteogenic activity in Balb/c mouse drill-hole fracture model assessed as increase in BMP4 mRNA level at 1 mg/kg, po qd via gavage for 21 days by RT-PCR method
Mus musculus [6] = assay: In vivo induction of osteogenesis in Balb/c mouse assessed as increase in OCN mRNA level in calvaria at 1 mg/kg/day, sc over calvarial surface for 5 consecutive days by RT-PCR method relative to control; type: functional
Method in brief: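 Three-week-old Balb/c mice (3 per group) injected subcutaneously over the calvarial surface daily for 5 consecutive days at 0.1, 0.5, 1 and 5 mg/kg/day. Calvaria fixed in 4% formaldehyde, paraffin-embedded, H&E-stained; tetracycline and calcein (20 mg/kg each, ip) given for MAR/BFR histomorphometry; calvarial mRNA by RT-PCR. Mean ± SE, three independent experiments, versus untreated.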

Mus musculus [7] = assay: Anti-osteoporotic activity in ovariectomized postmenopausal Balb/c mouse model assessed as trabecular bone formation by measuring increase in bone volume fraction at 1 mg/kg, po qd via gavage for 6 weeks by micro CT-scan analysis relative to control; type: functional
Method in brief: (§1)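 Female Balb/c mice, 8 weeks old, ovariectomized, 6 weeks osteopenia development, then 1.0 mg/kg/day or gum acacia vehicle by oral gavage once daily for 6 weeks (sham, OVx and treated groups). Bones collected after sacrifice for micro-CT of trabecular microarchitecture (BV/TV, Tb.N, Tb.Th, Tb.Sp, SMI) and biomechanical testing of femur and vertebrae (energy, stiffness); mean ± SE versus OVx.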

Mus musculus [8] = assay: Osteogenic activity in Balb/c mouse drill-hole fracture model assessed as increase in aggrecan mRNA level at 1 mg/kg, po qd via gavage for 21 days by RT-PCR method
Mus musculus [9] = assay: Osteogenic activity in Balb/c mouse drill-hole fracture model assessed as structure model index at 1 mg/kg, po qd via gavage for 21 days by micro-CT method (reference value: 2.585 +/- 0.387)
Mus musculus [10] = assay: Osteogenic activity in Balb/c mouse drill-hole fracture model assessed as increase in COL1 mRNA level at 1 mg/kg, po qd via gavage for 21 days by RT-PCR method relative to control
Mus musculus [11] = assay: Anti-osteoporotic activity in ovariectomized postmenopausal Balb/c mouse model assessed as micro-artchitectural parameter in vertebrae by measuring bone volume fraction at 1 mg/kg, po qd via gavage for 6 weeks by micro CT-scan analysis (reference value: 13.92 +/-1.66%); type: functional
Method in brief: as §1

Mus musculus [12] = assay: Osteogenic activity in Balb/c mouse drill-hole fracture model assessed as increase in OCN mRNA level at 1 mg/kg, po qd via gavage for 21 days by RT-PCR method relative to control
Mus musculus [13] = assay: Osteogenic activity in Balb/c mouse drill-hole fracture model assessed as trabecular thickness at 1 mg/kg, po qd via gavage for 21 days by micro-CT method (reference value: 0.111 +/- 0.006 millimeter)

What does the source list for `COc1cc2oc(=O)cc(-c3ccccc3)c2cc1OCCCCCN1CCN(C)CC1`?
Activity (Mus musculus [1]): 0.164 mm; Activity (Mus musculus [2]): 3.442 /millimeter; Activity (Mus musculus [3]): Active; Activity (Mus musculus [4]): 0.163 um3.um2/day; Activity (Mus musculus [5]): Active; fold change (FC) (Mus musculus [6]): 4; fold change (FC) (Mus musculus [7]): 1.5; Activity (Mus musculus [8]): Active; Activity_index (Mus musculus [9]): 0.496; fold change (FC) (Mus musculus [10]): 6; Activity (Mus musculus [11]): 23.43%; fold change (FC) (Mus musculus [12]): 6; Activity (Mus musculus [13]): 0.166 mm
